Key:
human 11β-HSD1 = human 11β-HSD1 (Homo sapiens, UniProt P28845); test: 11β-HSD1 inhibition cellular assay; assay type: cell-based; conditions: for IC50: IC50, human 11β-HSD1, HEK293 cell line transfected with human HSD11B1 gene, mean of three measurements, variance less than 20 %; for inhibition at 1 µM: HEK293, read-out: Percent inhibition
mouse 11β-HSD1 = mouse 11β-HSD1 (Mus musculus, UniProt P50172); test: Inhibition of mouse 11β-HSD1; assay type: cell-based
17β-HSD1 = biological target: T1, 17β-HSD1 (Homo sapiens, UniProt P14061); test: Selectivity: inhibition of 17β-HSD1; conditions: at a concentration of 10 μM (data not shown)
T1 sequence (P14061 1-328): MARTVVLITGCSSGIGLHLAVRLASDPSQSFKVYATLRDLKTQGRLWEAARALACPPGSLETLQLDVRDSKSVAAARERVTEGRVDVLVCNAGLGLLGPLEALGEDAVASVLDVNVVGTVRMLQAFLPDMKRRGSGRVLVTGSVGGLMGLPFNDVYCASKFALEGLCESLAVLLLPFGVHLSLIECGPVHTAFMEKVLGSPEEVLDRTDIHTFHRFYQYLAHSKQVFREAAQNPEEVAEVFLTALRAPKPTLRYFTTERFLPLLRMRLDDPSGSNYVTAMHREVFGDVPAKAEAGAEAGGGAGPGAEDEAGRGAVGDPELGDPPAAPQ

human 11β-HSD2 = biological target: T2, human 11β-HSD2 (Homo sapiens, UniProt P80365); test: Selectivity: inhibition of human 11β-HSD2; assay type: cell-based; conditions: at a concentration of 10 μM (data not shown)
T2 sequence (P80365 1-405): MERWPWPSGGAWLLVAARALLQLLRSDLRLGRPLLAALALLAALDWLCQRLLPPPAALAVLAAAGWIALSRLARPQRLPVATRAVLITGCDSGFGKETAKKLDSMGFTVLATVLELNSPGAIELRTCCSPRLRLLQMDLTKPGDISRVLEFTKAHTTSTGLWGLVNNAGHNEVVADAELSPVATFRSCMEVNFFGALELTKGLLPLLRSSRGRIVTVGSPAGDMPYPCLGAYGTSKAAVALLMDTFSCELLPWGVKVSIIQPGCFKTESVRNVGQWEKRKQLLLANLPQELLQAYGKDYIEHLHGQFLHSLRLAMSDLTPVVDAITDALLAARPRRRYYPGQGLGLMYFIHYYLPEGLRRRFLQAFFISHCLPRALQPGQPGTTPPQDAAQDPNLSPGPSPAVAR

[1] = Membrane permeability in the Caco-2 cell model; assay type: in vitro ADME; conditions: human
Outline: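 Caco-2 monolayer permeability. Test compound was applied at 20 μm, and the apparent permeability coefficient (Papp) was determined in the apical-to-basolateral direction.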

mouse 11β-HSD1, sequence (P50172 whole entry): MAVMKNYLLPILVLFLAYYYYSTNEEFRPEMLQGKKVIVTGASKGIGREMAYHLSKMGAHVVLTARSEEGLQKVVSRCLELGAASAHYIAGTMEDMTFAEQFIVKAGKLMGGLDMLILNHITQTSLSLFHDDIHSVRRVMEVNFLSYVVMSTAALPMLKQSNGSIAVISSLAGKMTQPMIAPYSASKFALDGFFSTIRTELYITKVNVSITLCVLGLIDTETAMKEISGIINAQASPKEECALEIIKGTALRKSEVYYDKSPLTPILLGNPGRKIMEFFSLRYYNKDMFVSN
human 11β-HSD1, sequence (P28845 whole entry): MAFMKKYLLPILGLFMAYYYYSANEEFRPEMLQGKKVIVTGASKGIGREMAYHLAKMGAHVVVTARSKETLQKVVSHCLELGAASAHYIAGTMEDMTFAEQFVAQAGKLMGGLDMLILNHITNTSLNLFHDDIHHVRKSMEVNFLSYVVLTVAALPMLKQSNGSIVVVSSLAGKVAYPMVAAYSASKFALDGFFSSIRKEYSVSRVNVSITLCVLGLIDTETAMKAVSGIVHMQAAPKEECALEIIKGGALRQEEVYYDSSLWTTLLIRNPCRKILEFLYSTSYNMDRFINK

melting point [°C] | IC50 (human 11β-HSD1) [nM] | Compound | further results
57 to 58 | 410 | O=C(COCc1cccs1)C12CC3CC(CC(C3)C1)C2 [Compound 6, 1-(Adamantan-1-yl)-2-(thiophen-2-ylmethoxy)ethanone] | 
58 to 60 | 280 | O=C(COCc1ccsc1)C12CC3CC(CC(C3)C1)C2 [Compound 7, 1-(Adamantan-1-yl)-2-(thiophen-3-ylmethoxy)ethanone] | 
89 to 91 | 41 | O=C(COCc1nccs1)C12CC3CC(CC(C3)C1)C2 [Compound 8, 1-(Adamantan-1-yl)-2-(1,3-thiazol-2-ylmethoxy)ethanone] | IC50 (mouse 11β-HSD1): 18 nM
77 to 80 |  | Cc1csc(COCC(=O)C23CC4CC(CC(C4)C2)C3)n1 [Compound 9, 1-(Adamantan-1-yl)-2-[(4-methyl-1,3-thiazol-2-yl)methoxy]ethanone] | 
 | 143 | O=C(CSCc1cccs1)C12CC3CC(CC(C3)C1)C2 [Compound 10, 1-(Adamantan-1-yl)-2-(thiophen-2-ylmethylsulfanyl)ethanone] | 
 | 163 | O=C(CSCc1ccco1)C12CC3CC(CC(C3)C1)C2 [Compound 11, 1-(Adamantan-1-yl)-2-(furan-2-ylmethylsulfanyl)-ethanone] | 
55 to 58 | 244 | O=C(CSCc1nccs1)C12CC3CC(CC(C3)C1)C2 [Compound 12, 1-(Adamantan-1-yl)-2-[(1,3-thiazol-2-ylmethyl)sulfanyl]ethanone] | 
 | 327 | Cc1csc(CSCC(=O)C23CC4CC(CC(C4)C2)C3)n1 [Compound 13, 1-(Adamantan-1-yl)-2-{[(4-methyl-1,3-thiazol-2-yl)methyl]sulfanyl}ethanone] | 
75 to 79 | 41 | O=C(C[S+]([O-])Cc1ccco1)C12CC3CC(CC(C3)C1)C2 (stereo not shown) [Compound 15, 1-(Adamantan-1-yl)-2-(furan-2-ylmethanesulfinyl)ethanone] | IC50 (mouse 11β-HSD1): 38 nM
 | 264 | COC(=O)c1ccc(CSCC(=O)C23CC4CC(CC(C4)C2)C3)o1 [Compound 18, Methyl 5-({[2-(adamantan-1-yl)-2-oxoethyl]sulfanyl}methyl)furan-2-carboxylate] | 
 |  | O=C(O)c1ccc(CSCC(=O)C23CC4CC(CC(C4)C2)C3)o1 [Compound 19, 5-(((2-(Adamantan-1-yl)-2-oxoethyl)thio)methyl)furan-2-carboxylic acid] | inhibition at 1 µM (human 11β-HSD1): 67%
 | 153 | CN(C)C(=O)c1ccc(CSCC(=O)C23CC4CC(CC(C4)C2)C3)o1 [Compound 20, 5-({[2-(Adamantan-1-yl)-2-oxoethyl]sulfanyl}methyl)-N,N-dimethylfuran-2-carboxamide] | 
69 to 72 | 101 | O=C(CSc1cccs1)C12CC3CC(CC(C3)C1)C2 [Compound 26, 1-(Adamantan-1-yl)-2-(thiophen-2-ylsulfanyl)-ethanone] | 
65 to 69 | 93 | Cn1ccnc1SCC(=O)C12CC3CC(CC(C3)C1)C2 [Compound 27, 1-(Adamantan-1-yl)-2-(1-methyl-1H-imidazol-2-ylsulfanyl)-ethanone] | 
102 to 105 |  | Cc1nnc(SCC(=O)C23CC4CC(CC(C4)C2)C3)s1 [Compound 29, 1-(Adamantan-1-yl)-2-(5-methyl-[1,3,4]thiadiazol-2-ylsulfanyl)-ethanone] | 
86 to 89 | 48 | Cn1ccnc1[S+]([O-])CC(=O)C12CC3CC(CC(C3)C1)C2 (stereo not shown) [Compound 31, 1-(Adamantan-1-yl)-2-(1-methyl-1H-imidazole-2-sulfinyl)ethanone] | inhibition against 17β-HSD1 (17β-HSD1): inactive; inhibition against human 11β-HSD2 (human 11β-HSD2): inactive; Papp A→B at 20 μM [1]: 44 ×10⁻⁶ cm/s; IC50 (mouse 11β-HSD1): 121 nM
124.5 to 127 | 27 | Cn1cnnc1[S+]([O-])CC(=O)C12CC3CC(CC(C3)C1)C2 (stereo not shown) [Compound 32, 1-(Adamantan-1-yl)-2-(4-methyl-4H-[1,2,4]triazole-3-sulfinyl)ethanone] | IC50 (mouse 11β-HSD1): 3080 nM

melting point [°C] | IC50 (human 11β-HSD1) [nM] | Compound | further results
127 to 129 | 26 | Cc1nnc([S+]([O-])CC(=O)C23CC4CC(CC(C4)C2)C3)s1 (stereo not shown) [Compound 33, 1-(Adamantan-1-yl)-2-(5-methyl-[1,3,4]thiadiazole-2-sulfinyl)ethanone] | IC50 (mouse 11β-HSD1): 44 nM
124 to 125 | 62 | Cn1ccnc1S(=O)(=O)CC(=O)C12CC3CC(CC(C3)C1)C2 [Compound 35, 1-(Adamantan-1-yl)-2-(1-methyl-1H-imidazole-2-sulfonyl)ethanone] | 
149 to 150 | 95 | Cn1cnnc1S(=O)(=O)CC(=O)C12CC3CC(CC(C3)C1)C2 [Compound 36, 1-(Adamantan-1-yl)-2-(4-methyl-4H-[1,2,4]triazole-3-sulfonyl)ethanone] | 
 | 36 | Cc1nnc(SCC(=O)C23CC4CC(CC(C4)C2)C3)n1C [Compound 38, 1-(Adamantan-1-yl)-2-[(4,5-dimethyl-1,2,4-triazol-3-yl)sulfanyl]ethanone] | inhibition against 17β-HSD1 (17β-HSD1): inactive; inhibition against human 11β-HSD2 (human 11β-HSD2): inactive; IC50 (mouse 11β-HSD1): 248 nM
 | 137 | Cc1nnc(SCC(=O)C23CC4CC(CC(C4)C2)C3)n1C(C)C [Compound 39, 1-(Adamantan-1-yl)-2-{[5-methyl-4-(propan-2-yl)-4H-1,2,4-triazol-3-yl]sulfanyl}ethanone] | 
 | 129 | Cn1c(SCC(=O)C23CC4CC(CC(C4)C2)C3)nnc1C1CC1 [Compound 40, 1-(Adamantan-1-yl)-2-[(5-cyclopropyl-4-methyl-4H-1,2,4-triazol-3-yl)sulfanyl]ethanone] | 
 | 153 | COCc1nnc(SCC(=O)C23CC4CC(CC(C4)C2)C3)n1C [Compound 41, 1-(Adamantan-1-yl)-2-{[5-(methoxymethyl)-4-methyl-4H-1,2,4-triazol-3-yl]sulfanyl}ethanone] | 
 | 97 | COC(=O)Cc1nnc(SCC(=O)C23CC4CC(CC(C4)C2)C3)n1C [Compound 42, Methyl 2-(5-{[2-(adamantan-1-yl)-2-oxoethyl]sulfanyl}-4-methyl-4H-1,2,4-triazol-3-yl)acetate] | 
117 to 119 | 1860 | O=C(CSc1nnc(C2CC2)n1C1CC1)C12CC3CC(CC(C3)C1)C2 [Compound 43, 1-(Adamantan-1-yl)-2-[(4,5-dicyclopropyl-4H-1,2,4-triazol-3-yl)sulfanyl]ethanone] | 
156 to 157 | 5870 | Cn1c(SCC(=O)C23CC4CC(CC(C4)C2)C3)nnc1-c1cccs1 [Compound 44, 1-(Adamantan-1-yl)-2-{[4-methyl-5-(thiophen-2-yl)-4H-1,2,4-triazol-3-yl]sulfanyl}ethanone] | 
 | 4000 | CN(C)c1nnc(SCC(=O)C23CC4CC(CC(C4)C2)C3)s1 [Compound 45, 1-(Adamantan-1-yl)-2-{[5-(dimethylamino)-1,3,4-thiadiazol-2-yl]sulfanyl}ethanone] | 
133.5 to 135 | 306 | CSc1nnc(SCC(=O)C23CC4CC(CC(C4)C2)C3)s1 [Compound 46, 1-(Adamantan-1-yl)-2-{[5-(methylsulfanyl)-1,3,4-thiadiazol-2-yl]sulfanyl}ethanone] | 
 |  | CCSc1nnc(SCC(=O)C23CC4CC(CC(C4)C2)C3)s1 [Compound 47, 1-(Adamantan-1-yl)-2-{[5-(ethylsulfanyl)-1,3,4-thiadiazol-2-yl]sulfanyl}ethanone] | inhibition at 1 µM (human 11β-HSD1): 68%
198 to 199 | 71 | Nc1nnc(SCC(=O)C23CC4CC(CC(C4)C2)C3)s1 [Compound 48, 1-(Adamantan-1-yl)-2-[(5-amino-1,3,4-thiadiazol-2-yl)sulfanyl]ethanone] | 
202 to 204 | 1790 | Nc1nnc(S(=O)(=O)CC(=O)C23CC4CC(CC(C4)C2)C3)s1 [Compound 49, 1-(Adamantan-1-yl)-2-(5-amino-1,3,4-thiadiazole-2-sulfonyl)ethanone] | 
 | 848 | CC(=O)Nc1nnc(SCC(=O)C23CC4CC(CC(C4)C2)C3)s1 [Compound 50, N-(5-{[2-(Adamantan-1-yl)-2-oxoethyl]sulfanyl}-1,3,4-thiadiazol-2-yl)acetamide] | 

Reference: article PMC3170876 (Chemmedchem, 2011)
